The values that follow come from ChEMBL document CHEMBL1649408, “Synthesis and in vitro antimycobacterial activity of 8-OCH(3) ciprofloxacin methylene and ethylene isatin derivatives” (Eur J Med Chem, 2011).

Converted amounts (≈) assume the structure as drawn.

In experiment [1] the test system is Mycobacterium tuberculosis. The experiment can be described thus: Antimycobacterial activity against multidrug-resistant Mycobacterium tuberculosis 09710 after 7 days by serial double dilution technique. It counts as functional. The settings on record: Mycobacterium tuberculosis, 09710, 168 h. The essentials: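 MDR strain (resistant to RIF, INH, EMB, SM), clinical isolate, tested by rapid direct susceptibility test. Compounds two-fold diluted in 2× Advanced Middlebrook 7H9 broth, final 256 to 1 µg/ml, mixed 1:1 with suspension containing 4 × 10^-3 mg cells. Incubated sealed at 37 °C in wet box; read at 3 days, redetermined at 7 days by high-magnification visual system. MIC = complete growth inhibition.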

In experiment [2] the test system is Mycobacterium tuberculosis. Description: Ratio of compound MIC to ciprofloxacin MIC for multidrug-resistant Mycobacterium tuberculosis 09710. It counts as functional.

The term MIC denotes the lowest concentration found to suppress growth. Compound `COc1c(N2CCN(CN3C(=O)/C(=N\O)c4cc(F)ccc43)CC2)c(F)cc2c(=O)c(C(=O)O)cn(C3CC3)c12` had an MIC in experiment [1] of 14.5 µM (≈ 8.01 µg/mL).

For the compound `COc1c(N2CCNCC2)c(F)cc2c(=O)c(C(=O)O)cn(C3CC3)c12`, in experiment [1], the lowest concentration to inhibit growth (MIC) was 11.1 µM (≈ 4 µg/mL).

In the case of `NNC(=O)c1ccncc1` [ISONIAZID], the MIC in experiment [1] was found to be 467 µM (≈ 64 µg/mL).

`COc1c(N2CCN(CN3C(=O)/C(=N\NC(N)=O)c4ccccc43)CC2)c(F)cc2c(=O)c(C(=O)O)cn(C3CC3)c12` registered an MIC in experiment [1] of 6.93 µM (≈ 4 µg/mL). The Ratio in experiment [2] was found to be 3.5.

In experiment [1], `O=C(O)c1cn(C2CC2)c2cc(N3CCNCC3)c(F)cc2c1=O` [CIPROFLOXACIN] had an MIC of 24.2 µM (≈ 8.01 µg/mL).

In experiment [1], `CCO/N=C1\C(=O)N(CN2CCN(c3c(F)cc4c(=O)c(C(=O)O)cn(C5CC5)c4c3OC)CC2)c2ccccc21` had an MIC of 28.4 µM (≈ 16 µg/mL).

In turn, `COc1c(N2CCN(CN3C(=O)/C(=N\O)c4ccccc43)CC2)c(F)cc2c(=O)c(C(=O)O)cn(C3CC3)c12` had an MIC in experiment [1] of 29.9 µM (≈ 16 µg/mL).

For the compound `COc1c(N2CCN(CN3C(=O)/C(=N\NC(N)=O)c4cc(F)ccc43)CC2)c(F)cc2c(=O)c(C(=O)O)cn(C3CC3)c12`, in experiment [1], it took 6.72 µM (≈ 4 µg/mL) to inhibit growth (MIC). Besides, the Ratio in experiment [2] was 3.5.

On to `CO/N=C1\C(=O)N(CN2CCN(c3c(F)cc4c(=O)c(C(=O)O)cn(C5CC5)c4c3OC)CC2)c2ccc(F)cc21`, for which inhibition of growth in experiment [1] (MIC) required 7.05 µM (≈ 4 µg/mL). In experiment [2], the Ratio was 3.5.

In experiment [1], `COc1c(N2CCN(CN3C(=O)/C(=N\NC(N)=S)c4ccccc43)CC2)c(F)cc2c(=O)c(C(=O)O)cn(C3CC3)c12` displayed an MIC of 6.75 µM (≈ 4.01 µg/mL). For the same compound, the Ratio in experiment [2] was found to be 3.5.

`CO/N=C1\C(=O)N(CN2CCN(c3c(F)cc4c(=O)c(C(=O)O)cn(C5CC5)c4c3OC)CC2)c2ccccc21` displayed an MIC in experiment [1] of 14.6 µM (≈ 8.01 µg/mL).

For the compound `COc1c(N2CCN(CN3C(=O)C(=O)c4cc(F)ccc43)CC2)c(F)cc2c(=O)c(C(=O)O)cn(C3CC3)c12`, inhibition of growth in experiment [1] (MIC) required 14.9 µM (≈ 8.01 µg/mL).

In the case of `CO[C@H]1/C=C/O[C@@]2(C)Oc3c(C)c(O)c4c(O)c(c(/C=N/N5CCN(C)CC5)c(O)c4c3C2=O)NC(=O)/C(C)=C\C=C\[C@H](C)[C@H](O)[C@@H](C)[C@@H](O)[C@@H](C)[C@H](OC(C)=O)[C@@H]1C` [RIFAMPIN], the MIC in experiment [1] was over 311 µM.

For `COc1c(N2CCN(CN3C(=O)C(=O)c4ccccc43)CC2)c(F)cc2c(=O)c(C(=O)O)cn(C3CC3)c12`, the MIC in experiment [1] came out at 30.8 µM (≈ 16 µg/mL).
